# Bioassay records as filed in PubChem BioAssay.
# STEP inh – inhibitors of human striatal-enriched phosphatase STEP; inhibition, % at 20 µM; 360,000 compounds, 0.25% hits; recombinant STEP, OMFP fluorogenic substrate, fluorescence; P54829;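 active = inhibition at 20 µM, scaled per plate between control wells, above about 37%, limit read from the data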;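 note: 0% = DMSO with enzyme and substrate and 100% = substrate only without enzyme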
#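 Material: STEP (striatal-enriched tyrosine phosphatase) enzyme, cell-free | Medium: 50 mM Bis-Tris pH 6.0 with 2.5 mM DTT and 0.005% Tween 20 | Read-out: Percent inhibition scaled to no-enzyme and uninhibited-enzyme controls, plate-pattern corrected | Signal: Fluorescence read at 480 nm ex / 540 nm em | Times: 20 min reaction, room temperature, in the dark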
# LMPTP inh – LMPTP (human) inhibition. recombinant LMPTP-A, OMFP fluorogenic substrate, fluorescence intensity. 360,000 compounds, 0.22% hits. P24666. AID 651560. inhibition, % at 20 µM;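 active = compounds that cut the enzyme signal by at least half of the control window in the single-dose screen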;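 note: plate controls were DMSO wells with enzyme plus substrate for no effect and substrate without enzyme for full effect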
# Target sequence (P24666 whole entry, looked up): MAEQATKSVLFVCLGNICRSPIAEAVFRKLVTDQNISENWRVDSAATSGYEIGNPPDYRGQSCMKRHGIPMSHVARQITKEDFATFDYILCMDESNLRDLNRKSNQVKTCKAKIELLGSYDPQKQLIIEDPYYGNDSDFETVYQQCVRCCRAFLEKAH
#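 test system = LMPTP-A | amount = 0.625 nM LMPTP-A final | reagent = fluorogenic phosphatase substrate OMFP at 400 µM final | incubation = 50 min at room temperature | benchmarks = no-enzyme low control, uninhibited high control | medium = Bis-Tris pH 6.0, DTT, detergent | signal = fluorescence intensity of OMFP turnover product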
# F508del corr – correctors of CFTR F508del function in bronchial epithelial cells | CFBE cells, YFP halide quenching; stimulated with forskolin plus potentiator P3; % fluorescence drop versus neutral controls | activity (quench increase), % at 7.58 µM | 350,000 compounds, 0.36% hits | AID 720511;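 active = mean added fluorescence quench of at least 8% versus neutral control, with both replicates also reaching 8%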;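 note: cells transiently co-express mutant CFTR-F508del with the halide-sensitive YFP; corrector assay measuring rescue of mutant channel to the surface after 24 h compound exposure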
# Scp-1 inhibitor – blocks human Scp-1 phosphatase activity; Q9GZU7; Recombinant Scp1, phosphopeptide, malachite green phosphate absorbance; inhibition, % at 20 µM; 340,000 compounds, 0.88% hits; AID 493091;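 active = inhibition above about 50% at 20 µM, limit read from the data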;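 note: plate controls were DMSO wells with enzyme for no effect and wells lacking enzyme for full effect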
# Target sequence (Q9GZU7 76-261 limits assumed): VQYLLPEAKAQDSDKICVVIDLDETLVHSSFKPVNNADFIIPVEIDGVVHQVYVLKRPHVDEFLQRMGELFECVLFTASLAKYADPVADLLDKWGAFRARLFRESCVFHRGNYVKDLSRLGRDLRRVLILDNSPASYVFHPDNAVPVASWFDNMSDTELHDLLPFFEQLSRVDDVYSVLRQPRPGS
#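 System: SCP-1 catalytic domain; Reagent: Phospho 17-mer peptide substrate; Doses: one concentration, 20 µM, with 1.0% DMSO; Incubation: 45 min room-temperature reaction, 5 min colour, 30 min stabiliser; Signal: Phosphate-binding colour reagent, absorbance read at 630 nm.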
# DNMT1 block – DNMT1 (human) enzyme inhibition; P26358; DNMT1 molecular beacon, Hinp1I cleavage, fluorescence; inhibition (reported as % activation of signal), % at 10 µM; 360,000 compounds, 0.83% hits; AID 588458; in the data active = inhibition above about 50%
# SUMO1 PPI mod – SUMO1-SIM interaction modulation. P63165. SUMO1 binding to a labelled peptide, TR-FRET, 1 h. inhibition, % at 20 µM. 360,000 compounds, 0.33% hits; in the data active = inhibition above about 37%
# Target sequence (P63165 whole entry, looked up): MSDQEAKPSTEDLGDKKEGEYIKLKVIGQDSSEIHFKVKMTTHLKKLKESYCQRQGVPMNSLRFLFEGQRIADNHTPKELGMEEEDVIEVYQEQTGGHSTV
# Active calls of the source: *; . = not tested or not shown; + = active, no number. Rows were chosen to be rich in hits. Some 1.6% of all compounds tested hit in one or more screens of this group.
SMILES,STEP inh,LMPTP inh,F508del corr,Scp-1 inhibitor,DNMT1 block,SUMO1 PPI mod
COc1ccc2c3c(n(C)c2c1)[C@H](CO)N(CC1CCCCC1)CC31CN(C(C)=O)C1,.,.,0,.,.,.
Cc1ccc(C(=O)Nc2nnc(CC(=O)N/N=C/c3ccc(O)c(O)c3)s2)cc1,6,24,1,31,15,96*
CCCN1C(=O)/C(=C\C=C2\N(CC)c3ccccc3C2(C)C)SC1=S,-99,13,16*,2,3,-45
COC(=O)C[C@@H]1CC[C@H]2[C@@H](COc3ccc(NC(=O)c4ccc(F)cc4)cc3C(=O)N2C)O1,.,.,2,.,.,.
CC(=O)N(C)C[C@H]1Oc2ncc(C#Cc3ccccc3)cc2C(=O)N([C@H](C)CO)C[C@H]1C,.,.,-1,.,.,.
Cc1ccc(S(=O)(=O)Nc2ccc3c(c2)C(=O)N([C@@H](C)CO)C[C@@H](C)[C@@H](CN(C)C)OCCCC[C@H](C)O3)cc1,.,.,0,.,.,.
C[C@@H]1CCCCO[C@H](CN(C)C(=O)Nc2ccc(F)cc2)[C@@H](C)CN([C@H](C)CO)C(=O)c2cc(NC(=O)Nc3ccc(C(F)(F)F)cc3)ccc2O1,.,.,1,.,.,.
CCc1ccccc1Nc1nn2c(=O)c3ccc(C(=O)NCc4ccccn4)cc3nc2s1,0,1,-1,-14,-5,39*
CCc1ccc(OCc2n[nH]c(=S)n2C(C)CCCC(C)C)cc1 (stereo unspecified),0,3,17*,-9,-14,5
CCN1CCN(Cc2ccc(NC(=O)c3ccc(C)c(NC(=O)c4ccno4)c3)cc2C(F)(F)F)CC1,0,-3,1,0,-3,5
COc1cc(/C=C2/C(=O)NN(c3ccc(Cl)c(Cl)c3)C2=O)cc([N+](=O)[O-])c1O,9,6,4,92*,10,9
COc1ccc(NC(=O)C(=O)c2cn(CC(=O)N3CCCC3)c3ccccc23)cc1OC,-1,-1,9.3*,4,-4,-12
O=C(COC(=O)Cc1ccsc1)NC(c1ccccc1)c1ccccc1,2,-1,.,-5,1,-2
COc1ccc(-c2csc(/C(C#N)=C\c3ccc(O)c([N+](=O)[O-])c3)n2)cc1OC,3,1,0,32,-9,38*
Cc1ccc(-c2ccc3c(c2)O[C@H](CN(C)Cc2ccccn2)[C@@H](C)CN([C@H](C)CO)S3(=O)=O)cc1,.,.,16*,.,.,.
C[C@@H]1CN([C@H](C)CO)C(=O)c2cccc(NC(=O)Nc3ccc4c(c3)OCO4)c2O[C@@H]1CN(C)Cc1ccc(C(F)(F)F)cc1,.,.,-2,.,.,.
O=C(NCCc1ccccc1)c1ccc2nc(-c3ccco3)c(-c3ccco3)nc2c1,6,59*,.,77*,105*,27
NS(=O)(=O)c1ccc(-c2ccc(/C=C3\C(=O)Nc4cc(Cl)ccc43)o2)cc1,0,22,7,-11,-14,48*
CC(C)NC(=O)N(C)C[C@@H]1Oc2ccc(NS(=O)(=O)c3cn(C)cn3)cc2CC(=O)N([C@H](C)CO)C[C@@H]1C,.,.,0,.,.,.
COC(=O)c1ccc(N)c(N=CC2=C(O)CC(C)(C)CC2=O)c1,0,-1,-1,-30,-8,-14
CN(C)S(=O)(=O)c1cccc(-n2sc3ccccc3c2=O)c1,0,-1,-5,99*,2,4
C[C@H](CO)N1C[C@H](C)[C@@H](CN(C)S(=O)(=O)c2cccs2)Oc2c(NC(=O)Nc3ccc(F)cc3)cccc2C1=O,.,.,-2,.,.,.
CC(C)CC#Cc1ccc([C@H]2[C@@H](CO)N3C(=O)CN(S(=O)(=O)c4ccccc4)C[C@@H]23)cc1,.,.,1,.,.,.
O=C1NC(=S)SC1=Cc1ccccc1Br,-1,2,-1,-5,4,11
Cc1nc2ccc(S(=O)(=O)NCC(=O)NCCN3CCCCCC3)cc2s1,5,12,.,3,2,46*
CC(C)C#Cc1ccc([C@@H]2[C@H]3CN(S(=O)(=O)c4ccccc4)CC(=O)N3[C@H]2CO)cc1,.,.,6,.,.,.
Cc1noc(C)c1NC(=O)N[C@@H]1C=C[C@H](CC(=O)Nc2ccccc2)O[C@H]1CO,.,.,1,.,.,.
